37 variants from the RNAGym collection of RNA variant scans (doi:10.1126/science.aae0568) can be followed below.

Variants at the floor of the assay were thinned out.

First the molecules themselves.
B1: tRNA (parent)
chain: GUUCCGUUGGCGUAAUGGUAACGCGUCUCCCUCCUAAGGAGAAGACUGCGGGUUCGAGUCCCGUACGGAACG

The variants in this data set derive from B1. Kind of data set: yeast fitness relative to wild type (ratio to wild type); higher = fitter; tRNA-Arg(CCU), competitive growth, 37 C, YPD. The gist of the method:
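The tRNA-Arg(CCU) gene variants were made by chemical synthesis with a 3% per-site mutation rate at 69 sites and inserted at the native genomic locus of Saccharomyces cerevisiae. After pooling, the strains were competed in YPD at 37°C for 24 hours in six parallel replicates. Gene amplicons from the start population and each end population were read by 100-nucleotide paired-end sequencing, and Darwinian fitness relative to wild type was taken from genotype frequency changes. Genotypes needed ≥ 100 starting reads, and estimates < 0.5 were set to 0.5.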
As for GUUCCGAUGGCGUAAUGGUAACGCGUUUCCCUCCUAAGGAGAAGACUGCGGGUUCGAGUCCCGUACGGAACG [U7A C27U], the yeast fitness worked out at 0.666.

GUUCCGAUGGCGUAAUGGUAACGCGUAUCCCUCCUAAGGAGAAGACUGCGGGUUCGAGUCCCGUACGGAACG [U7A C27A]: the yeast fitness worked out at 0.665.

As to GUUCCGAUGGCGUAAUGGUAACGCGUCUCCCUCGUAAGAAGAAGACUGCGGGUUCGAGUCCCGUACGGAACG [U7A C34G G39A], the yeast fitness is no more than 0.5.

For the variant GUUCCGAUGGCGUAAUGGUAACGCGUCUUCAUCCUAAGGAGAAGACUGCGGGUUCGAGUCCCGUACGGAACG [U7A C29U C31A], the yeast fitness is no more than 0.5.

Turning to GUUCCGAUGGCGUAAUGGUAACGCGUCUCCCUCCUAAGGAGAAGAUUGCGGGUUCGAGCCCGGUUCGGAACG [U7A C46U U59C C62G A65U], the yeast fitness is no more than 0.5.

Consider GUUCCGAUGGCGUAAUGGUAACGCGUCUUCCUCCUAAGGAGAAGACUGCGGGUUCGAGUCUCGUACGCAACG [U7A C29U C61U G68C], for which the yeast fitness stood at 0.582.

As for GUUCCGAUGGCGUAAUGGUAACGCGUCUCACUCCUAAGGAGAAGACUGCGAGUUCGAGUCCCGUACGGAACG [U7A C30A G51A], the yeast fitness is no more than 0.5.

Regarding GUUCCGAUGGCGUAAUGGUAACGCGUCUCCCUUCUAAGGAGCAGACUGCGGGUUCGAGUCCCGCACGGAGCG [U7A C33U A42C U64C A70G], the yeast fitness was no more than 0.5.

For the variant GUUCCGAUGGCGUAAUGGUAACGCGUCUCCUUCCUAAGGUGAAGACUGCGGGUUCGAGUCCCGUACGGAACG [U7A C31U A40U], the yeast fitness was no more than 0.5.

Regarding GUUCCGAUGGCGUAAUGGUAAUGCGUCUCCCUCCUAAGGAGAAGACUGCGGGUUCGAGUCCCGUACGGAACG [U7A C22U], the yeast fitness was determined as 0.798.

With GUUCCGAUGGCGUAAUGGUAACGCGUCUGCCUCCUCAGGAGAAGACUGCGGGUUCGAGUCCCGUACGGAACG [U7A C29G A36C], the yeast fitness was determined as 0.566.

For GUUCCGAUGGCGUAAUGGUAAUGCGUCAGCCUACUAAGGAGUAGACUGCGGGUUCGAGUCCCGUACGGAUCG [U7A C22U U28A C29G C33A A42U A70U], the yeast fitness is no more than 0.5.

GUUCCGAUGGCGUAAUGGUAAGGCGUCUCUCUCCUAGGGAGAAGACUGCGGGUUAGAGUCCCGUACGGAACG [U7A C22G C30U A37G C55A]: the yeast fitness is no more than 0.5.

Take GUUCCGAUGGUGUAAUGGUAACGCGUCUCCCUCCUUAGGAGAAGACUGCGGGUUCGACUCCCGUACGGAACG [U7A C11U A36U G58C]: the yeast fitness was no more than 0.5.

Turning to GUUCCGAUGGUGUAAUGGUAACGCGUCUCCCUCCUAAGGAGAAGACUGAGGGUUCGAGUCCCGUACGGAACG [U7A C11U C49A], the yeast fitness is 0.614.

In the case of GUUCCGAUGGUGUAAUCGUAACGCGUCUCGCUCCUACGGAGAAGACUCCGAGUUCGAGUCCCGUACGGAACG [U7A C11U G17C C30G A37C G48C G51A], the yeast fitness is no more than 0.5.

GUUCCGAUGGGGUAAUGGUAACGCGUCUCCCUCCUAAGGAGAAGACUGCGGGUUCGAGUACCGUACGGAACG [U7A C11G C60A]: the yeast fitness is no more than 0.5.

GUUCCGAUGGCGUAAUGGUAACGCGUGUCCCUCGUAAGGAGAAGACUGCGGGUACGAGUCCCGUACGGAACG [U7A C27G C34G U54A]: the yeast fitness is no more than 0.5.

For GUUCCGAUGGCGUAAUGGUAACGCGUCUCCCUCAUAAGGAGAAGACUGCGGGUUCCAGUCCCGUACGCAACG [U7A C34A G56C G68C], the yeast fitness is no more than 0.5.

For GUUCCGAUGGCGUAAUGGUAACGUGUCUCCCUCCUAAGGAGAAGAAUGCGGGUUCGAGUCCCGUACGGAACG [U7A C24U C46A], the yeast fitness amounted to 0.567.

As to GUUCCGAUGGCGUAAUGGUAACGCGUCUGCCUCGUGAGGAGAAGACUGCGGGUCCGGGUCCCGUACGGAACG [U7A C29G C34G A36G U54C A57G], the yeast fitness was no more than 0.5.

GUUCCGAUGGCGUAAUGGUAAAGCGUCUCCGGCCUAAGGAGGAGACUGCGGAUUCGAGUCCAGUACGGAACG [U7A C22A C31G U32G A42G G52A C62A]: the yeast fitness was no more than 0.5.

Turning to GUUCCGAUGGCGUAAUGGUAAGGCGUCUCUCUCCUAGGGAGAAGACUGCGGGUUCGAGUCCCGUACGGAGCG [U7A C22G C30U A37G A70G], the yeast fitness came out at 0.563.

In the case of GUUCCGAUGGCGUAAUGGUAACGCGUCUCCCUACUAAGGAGAAGCCUGCGGGUUCGAGUCCCGUACGAAACG [U7A C33A A45C G68A], the yeast fitness was no more than 0.5.

In the case of GUUCCGAUGGCGUAAUGGUAACGCGUCUCCCUUCUAAGGAGAAGACUGCGCGUUCGAGUCCCGUACGGAACG [U7A C33U G51C], the yeast fitness turned out to be 0.559.

For GUUCCGAUGGCGUAAUGGUAACGCGUCUCCCUCGUAAGGAGAAGACUGCGGGUUCGAGUCCUGUACGCAACG [U7A C34G C62U G68C], the yeast fitness stood at 0.559.

For the variant GUUCCGAUGGCGUAAUGGUAACGCGUCUCCCUCGUAAGGAGAAGACUGCGGGUUCGAGUCCCGUACGGAUCG [U7A C34G A70U], the yeast fitness was no more than 0.5.

Turning to GUUCCGAUGGCGUAAUGGUAACGCGUCUGCCUCCUCAGGAGAAGACUGCGGGUUCGAGUCCAGUACGGAACG [U7A C29G A36C C62A], the yeast fitness is no more than 0.5.

For the variant GUUCCGAUGGUGUAAAGGUAACGCAUCUCCCUCCUAAGGAGAAGACUGCGGGUUCGAGUCCCGUACGGAACG [U7A C11U U16A G25A], the yeast fitness was no more than 0.5.

GUUCCGAUGGCGUAAUGGUAACGCGUCUUCCUCCUAAGGAGAAGACUGCGGGUUCGAGUCCUGUACGGAACG [U7A C29U C62U]: the yeast fitness is no more than 0.5.

In the case of GUUCCGAUGGCGUAAUGGUAACGCGUCUCCCUCAUAAGGAGAAGACUGCGGGUUCCAGUCCCGUACGGAACG [U7A C34A G56C], the yeast fitness worked out at 0.541.

As for GUUCCGAUGGCGUAAUGGUAACGCGUCUCUCUCCUAAGAGGAAGACUGCGGGUUCGAGUCCCGUACAGAACG [U7A C30U G39A A40G G67A], the yeast fitness is no more than 0.5.

On to GUUCCGAUGGCGUAAUGGUAACGCGUCUCCCUCUUAAGGAGAAGACUGAGGGUUCGAGUCCCGUACGGAACG [U7A C34U C49A], for which the yeast fitness was no more than 0.5.

For the variant GUUCCGAUGGCGUAAUGGUAACGCGUCUCCUUCGUAAGGAGAAGACUGCGGGUUCGAGUCCCGUACGGAACG [U7A C31U C34G], the yeast fitness was no more than 0.5.

Consider GUUCCGAUGGCGUAAUGGUAACGCGUCUCCAUCCUAAGGAGAAGACUGCGGGUUCGAGUCCCGUACGGAACG [U7A C31A], for which the yeast fitness was determined as 0.634.

In the case of GUUCCGAUGGGGUAAUGGUAACGCGUCUCCCUCCUUAGGAGAAGACUGUGGGUUCGAGUCCCGUACGGAACG [U7A C11G A36U C49U], the yeast fitness was no more than 0.5.

With GUUCCGAUGGCGUAAUGGUAACGCGUCUCCCUCCUAAGGAGAAGACUGUGGGUUCGAGUCCCGUACGGAACG [U7A C49U], the yeast fitness stood at 0.738.
